According to ChEMBL document CHEMBL4390640, “Design of N-Benzoxaborole Benzofuran GSK8175-Optimization of Human Pharmacokinetics Inspired by Metabolites of a Failed Clinical HCV Inhibitor” (J Med Chem, 2019):

How the values were obtained:
[1] = Clearance in rat at 1 mg/kg, iv by LC-MS/MS analysis; assay type: ADME, organism-based; settings: in vivo
[2] = Volume of distribution at steady state in rat at 1 mg/kg, iv by LC-MS/MS analysis; assay type: ADME, organism-based; settings: in vivo, read-out: Vdss
[3] = Half life in rat at 1 mg/kg, iv by LC-MS/MS analysis; assay type: ADME, organism-based; settings: in vivo
[4] = AUC in rat at 5 mg/kg, po by LC-MS/MS analysis; assay type: ADME, organism-based; settings: in vivo
[5] = Oral bioavailability in rat at 5 mg/kg by LC-MS/MS analysis; assay type: ADME, organism-based; settings: in vivo
Cytochrome P450 2C9 = Cytochrome P450 2C9 (Homo sapiens, UniProt P11712); experiment: Inhibition of CYP2C9 in human liver microsomes using diclofenac as substrate preincubated for 10 mins followed by NADPH addition and measured by LC-MS/MS analysis; assay type: ADME
Sequence of Cytochrome P450 2C9 (P11712 whole entry): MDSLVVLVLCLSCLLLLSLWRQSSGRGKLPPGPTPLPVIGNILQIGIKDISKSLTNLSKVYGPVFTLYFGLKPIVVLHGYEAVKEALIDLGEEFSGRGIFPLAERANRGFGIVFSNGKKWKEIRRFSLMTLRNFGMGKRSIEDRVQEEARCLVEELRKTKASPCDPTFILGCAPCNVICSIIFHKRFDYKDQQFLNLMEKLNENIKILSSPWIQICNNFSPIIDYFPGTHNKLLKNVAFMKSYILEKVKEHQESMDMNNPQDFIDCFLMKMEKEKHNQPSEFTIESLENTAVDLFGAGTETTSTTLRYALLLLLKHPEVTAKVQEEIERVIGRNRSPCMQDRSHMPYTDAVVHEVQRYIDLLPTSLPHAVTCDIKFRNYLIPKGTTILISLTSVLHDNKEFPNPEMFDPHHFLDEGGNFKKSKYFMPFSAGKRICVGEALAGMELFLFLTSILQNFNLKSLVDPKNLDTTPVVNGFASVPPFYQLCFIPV

Cytochrome P450 2C19 = Cytochrome P450 2C19 (Homo sapiens, UniProt P33261); experiment: Inhibition of CYP2C19 in human liver microsomes using mephenytoin as substrate preincubated for 10 mins followed by NADPH addition and measured by LC-MS/MS analysis; assay type: ADME
Sequence of Cytochrome P450 2C19 (P33261 whole entry): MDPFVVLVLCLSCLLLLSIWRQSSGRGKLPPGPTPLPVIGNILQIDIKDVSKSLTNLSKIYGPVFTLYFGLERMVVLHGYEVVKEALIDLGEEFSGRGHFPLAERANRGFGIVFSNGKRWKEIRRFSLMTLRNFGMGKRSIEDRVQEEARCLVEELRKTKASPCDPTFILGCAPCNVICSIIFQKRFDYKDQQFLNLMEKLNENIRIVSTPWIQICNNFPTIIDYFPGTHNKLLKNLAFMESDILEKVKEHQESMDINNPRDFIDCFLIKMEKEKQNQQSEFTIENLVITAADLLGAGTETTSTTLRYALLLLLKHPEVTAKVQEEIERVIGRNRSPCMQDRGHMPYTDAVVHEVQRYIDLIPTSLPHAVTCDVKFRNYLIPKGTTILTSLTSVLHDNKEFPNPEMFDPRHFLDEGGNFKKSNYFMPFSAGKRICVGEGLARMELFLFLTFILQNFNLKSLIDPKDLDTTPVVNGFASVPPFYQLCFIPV

Cytochrome P450 3A4 [6] = biological target: T1, Cytochrome P450 3A4 (Homo sapiens, UniProt P08684); experiment: Inhibition of CYP3A4 in human liver microsomes using atorvastatin as substrate preincubated for 7 mins followed by NADPH addition and measured by LC-MS/MS analysis; assay type: ADME
T1 sequence (P08684 whole entry): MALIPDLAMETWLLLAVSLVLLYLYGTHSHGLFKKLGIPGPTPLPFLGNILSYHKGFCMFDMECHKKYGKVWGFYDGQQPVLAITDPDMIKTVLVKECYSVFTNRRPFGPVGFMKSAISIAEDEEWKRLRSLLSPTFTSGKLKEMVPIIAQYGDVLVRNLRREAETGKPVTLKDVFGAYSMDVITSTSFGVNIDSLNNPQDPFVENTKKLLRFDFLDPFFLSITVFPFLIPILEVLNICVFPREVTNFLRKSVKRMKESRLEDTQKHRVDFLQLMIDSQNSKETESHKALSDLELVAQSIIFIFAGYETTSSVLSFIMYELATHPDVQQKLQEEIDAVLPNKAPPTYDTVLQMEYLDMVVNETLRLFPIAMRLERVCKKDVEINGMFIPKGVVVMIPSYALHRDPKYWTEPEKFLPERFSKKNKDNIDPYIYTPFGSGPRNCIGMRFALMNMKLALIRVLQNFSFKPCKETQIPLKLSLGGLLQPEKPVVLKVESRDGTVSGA

Cytochrome P450 3A4 [7] = biological target: T1, Cytochrome P450 3A4; experiment: Inhibition of CYP3A4 in human liver microsomes using midazolam as substrate preincubated for 7 mins followed by NADPH addition and measured by LC-MS/MS analysis; assay type: ADME
Cytochrome P450 3A4 [8] = biological target: T1, Cytochrome P450 3A4; experiment: Inhibition of CYP3A4 in human liver microsomes using nifedipine as substrate preincubated for 7 mins followed by NADPH addition and measured by LC-MS/MS analysis; assay type: ADME
Cytochrome P450 1A2 = biological target: T2, Cytochrome P450 1A2 (Homo sapiens, UniProt P05177); experiment: Inhibition of CYP1A2 in human liver microsomes at 0.033 to 33 uM using phenacetin as substrate preincubated for 10 mins followed by NADPH addition and measured by LC-MS/MS analysis; assay type: ADME
T2 sequence (P05177 whole entry): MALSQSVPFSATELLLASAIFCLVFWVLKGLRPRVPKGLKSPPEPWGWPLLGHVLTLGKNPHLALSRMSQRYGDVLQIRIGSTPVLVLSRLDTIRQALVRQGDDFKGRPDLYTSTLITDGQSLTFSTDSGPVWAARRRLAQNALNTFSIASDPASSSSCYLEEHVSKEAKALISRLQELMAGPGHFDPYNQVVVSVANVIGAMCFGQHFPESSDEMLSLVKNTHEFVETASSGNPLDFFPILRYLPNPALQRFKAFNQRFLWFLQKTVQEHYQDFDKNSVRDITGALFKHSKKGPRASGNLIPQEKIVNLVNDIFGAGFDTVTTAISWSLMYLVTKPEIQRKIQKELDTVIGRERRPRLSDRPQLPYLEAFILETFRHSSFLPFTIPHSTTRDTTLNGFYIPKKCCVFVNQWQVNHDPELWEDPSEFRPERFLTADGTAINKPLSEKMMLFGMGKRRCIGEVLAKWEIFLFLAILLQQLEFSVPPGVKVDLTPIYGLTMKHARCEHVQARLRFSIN

Cytochrome P450 2D6 = Cytochrome P450 2D6 (Homo sapiens, UniProt P10635); experiment: Inhibition of CYP2D6 in human liver microsomes at 0.033 to 33 uM using bufuralol as substrate preincubated for 10 mins followed by NADPH addition and measured by LC-MS/MS analysis; assay type: ADME
Sequence of Cytochrome P450 2D6 (P10635 whole entry): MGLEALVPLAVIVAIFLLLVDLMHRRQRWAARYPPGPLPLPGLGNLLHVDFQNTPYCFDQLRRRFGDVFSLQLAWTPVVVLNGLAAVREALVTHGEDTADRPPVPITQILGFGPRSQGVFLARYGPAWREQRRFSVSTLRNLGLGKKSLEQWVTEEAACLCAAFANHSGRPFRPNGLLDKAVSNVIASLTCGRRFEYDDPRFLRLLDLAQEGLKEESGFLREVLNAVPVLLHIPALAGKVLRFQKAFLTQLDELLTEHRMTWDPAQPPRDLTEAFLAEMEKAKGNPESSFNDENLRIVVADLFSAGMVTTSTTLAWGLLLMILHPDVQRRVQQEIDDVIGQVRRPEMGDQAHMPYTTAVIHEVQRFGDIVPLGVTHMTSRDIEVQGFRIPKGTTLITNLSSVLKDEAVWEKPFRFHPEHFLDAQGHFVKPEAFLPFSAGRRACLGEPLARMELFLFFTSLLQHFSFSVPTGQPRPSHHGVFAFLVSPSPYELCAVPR

[9] = biological target: Voltage-gated inwardly rectifying potassium channel KCNH2 (Homo sapiens, UniProt Q12809); experiment: Inhibition of human ERG by patch clamp electrophysiology method
Sequence of Voltage-gated inwardly rectifying potassium channel KCNH2 (Q12809 whole entry): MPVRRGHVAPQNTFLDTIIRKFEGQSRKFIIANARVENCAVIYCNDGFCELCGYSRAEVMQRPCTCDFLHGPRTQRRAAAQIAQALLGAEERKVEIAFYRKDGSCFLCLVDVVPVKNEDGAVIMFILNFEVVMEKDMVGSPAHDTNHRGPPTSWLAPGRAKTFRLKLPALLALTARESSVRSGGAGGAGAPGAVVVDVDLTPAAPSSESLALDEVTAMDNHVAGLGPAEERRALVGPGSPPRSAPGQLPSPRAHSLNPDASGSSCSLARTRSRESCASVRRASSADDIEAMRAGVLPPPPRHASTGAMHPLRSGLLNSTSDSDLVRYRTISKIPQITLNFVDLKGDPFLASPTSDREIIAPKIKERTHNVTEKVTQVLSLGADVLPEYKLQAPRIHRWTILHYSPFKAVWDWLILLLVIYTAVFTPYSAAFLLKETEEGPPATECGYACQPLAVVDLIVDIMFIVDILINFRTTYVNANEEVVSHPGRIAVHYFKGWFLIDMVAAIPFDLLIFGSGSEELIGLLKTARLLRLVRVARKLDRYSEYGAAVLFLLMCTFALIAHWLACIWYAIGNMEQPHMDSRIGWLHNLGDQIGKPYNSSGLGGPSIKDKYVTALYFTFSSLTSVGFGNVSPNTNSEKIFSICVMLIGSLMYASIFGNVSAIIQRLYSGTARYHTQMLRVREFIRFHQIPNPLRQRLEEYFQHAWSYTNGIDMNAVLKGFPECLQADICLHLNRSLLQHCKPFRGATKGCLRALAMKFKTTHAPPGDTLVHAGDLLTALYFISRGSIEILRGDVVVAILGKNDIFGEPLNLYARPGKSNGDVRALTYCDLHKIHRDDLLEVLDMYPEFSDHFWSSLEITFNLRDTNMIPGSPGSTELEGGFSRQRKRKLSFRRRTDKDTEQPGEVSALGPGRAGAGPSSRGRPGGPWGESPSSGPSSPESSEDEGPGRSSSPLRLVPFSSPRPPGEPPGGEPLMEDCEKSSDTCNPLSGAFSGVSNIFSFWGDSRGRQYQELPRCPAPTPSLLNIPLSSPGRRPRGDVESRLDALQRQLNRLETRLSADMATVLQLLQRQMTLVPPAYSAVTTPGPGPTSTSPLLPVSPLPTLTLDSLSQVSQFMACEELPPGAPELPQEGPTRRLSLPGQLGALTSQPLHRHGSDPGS
Outline: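 hERG activity was measured by patch-clamp electrophysiology as the reduction in channel current caused by the compound, giving an IC50.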

[10] = Blood clearance in CD1 mouse at 1 mg/kg, iv by LC-MS/MS analysis; assay type: ADME, organism-based; settings: whole blood
[11] = Blood clearance in CD1 mouse at 1 mg/kg, iv by LC-MS/MS analysis relative to hepatic blood flow; assay type: ADME, organism-based; settings: in vivo
Outline: (§1)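 Clearance expressed as a percentage of liver blood flow: compound blood or plasma clearance after i.v. dosing divided by the hepatic blood flow of that species.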

[12] = Blood clearance in rat at 1 mg/kg, iv by LC-MS/MS analysis relative to hepatic blood flow; assay type: ADME, organism-based; settings: in vivo; outline: as §1
[13] = Blood clearance in Beagle dog at 1 mg/kg, iv by LC-MS/MS analysis relative to hepatic blood flow; assay type: ADME, organism-based, Canis lupus familiaris; settings: in vivo; outline: as §1
[14] = Blood clearance in cynomolgus monkey at 1 mg/kg, iv by LC-MS/MS analysis relative to hepatic blood flow; assay type: ADME, organism-based, Macaca fascicularis; settings: in vivo; outline: as §1
[15] = Half life in human hepatocytes at 0.5 uM by LC-MS/MS analysis; assay type: ADME, cell-based, Hepatocyte
Outline: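 Cryopreserved human hepatocytes were incubated with compound for up to 2 h, and metabolic turnover was followed to estimate half-life.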

[16] = Blood clearance in rat at 1 mg/kg, iv by LC-MS/MS analysis; assay type: ADME, organism-based; settings: whole blood
Outline: (§2)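 Rat and dog received a single i.v. dose of 1 mg/kg in DMSO/20% hydroxypropyl-β-cyclodextrin (10/90), pH adjusted. Clearance was taken from blood or plasma concentration–time profiles.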

[17] = Blood clearance in Beagle dog at 1 mg/kg, iv by LC-MS/MS analysis; assay type: ADME, organism-based, Canis lupus familiaris; settings: whole blood; outline: as §2
[18] = Plasma clearance in cynomolgus monkey at 1 mg/kg, iv by LC-MS/MS analysis; assay type: ADME, organism-based, Macaca fascicularis
[19] = Plasma clearance in CD1 mouse at 1 mg/kg, iv by LC-MS/MS analysis relative to hepatic blood flow; assay type: ADME, organism-based; settings: in vivo; outline: as §1
[20] = Plasma clearance in cynomolgus monkey at 1 mg/kg, iv by LC-MS/MS analysis relative to hepatic blood flow; assay type: ADME, organism-based, Macaca fascicularis; settings: in vivo; outline: as §1
Hepatitis C virus = experiment: Antiviral activity against HCV genotype1 infected in human assessed as reduction in plasma viral RNA level at 420 mg, po administered as single dose; assay type: functional, Hepacivirus hominis, genotype 1
[21] = Half life in human assessed as 5-cyclopropyl-2-(4-fluorophenyl)-N-methyl-6-(methylsulfonamido)benzofuran-3-carboxamide level; assay type: ADME
[22] = Half life in rat hepatocytes at 0.5 uM by LC-MS/MS analysis; assay type: ADME, cell-based, Hepatocyte

SMILES: CNC(=O)c1c(-c2ccc(F)cc2)oc2cc(N3C(=O)OC[C@@H]3c3ccc(B(O)O)c(F)c3)c(C3CC3)cc12
- clearance [1]: 22 mL/min/kg
- Vd [2]: 1.3 L/kg
- half-life [3]: 1.2 h
- AUC [4]: 280 ng·h/mL
- bioavailability [5]: 8%

SMILES: CNC(=O)c1c(-c2ccc(F)cc2)oc2cc(N(c3cc(Cl)c4c(c3)COB4O)S(C)(=O)=O)c(C3CC3)cc12
- Vd [2]: 0.9 L/kg
- half-life [3]: 2.8 h
- AUC [4]: 5400 ng·h/mL
- IC50 (Cytochrome P450 2C9): 22 µM
- IC50 (Cytochrome P450 2C19): > 33 µM
- IC50 (Cytochrome P450 3A4 [6]): > 33 µM
- IC50 (Cytochrome P450 3A4 [7]): > 33 µM
- IC50 (Cytochrome P450 3A4 [8]): > 33 µM
- inhibition (INH) (Cytochrome P450 1A2): Active
- inhibition (INH) (Cytochrome P450 2D6): Active
- IC50 [9]: 16 µM
- clearance [10]: 0.7 mL/min/kg
- CL [11]: 0.6%
- CL [12]: 8.9%
- CL [13]: 2.1%
- CL [14]: 13%

SMILES: CNC(=O)c1c(-c2ccc(F)cc2)oc2cc(N(Cc3ccc(B(O)O)c(F)c3)S(C)(=O)=O)c(C3CC3)cc12
- clearance [1]: 29 mL/min/kg
- Vd [2]: 1.4 L/kg
- half-life [3]: 1 h
- AUC [4]: 700 ng·h/mL
- bioavailability [5]: 23%
- half-life at 0.5 µM [15]: 1 h
- IC50 (Cytochrome P450 2C9): 4.9 µM
- IC50 (Cytochrome P450 2C19): 18 µM
- IC50 (Cytochrome P450 3A4 [6]): 7.1 µM
- IC50 (Cytochrome P450 3A4 [7]): > 33 µM
- IC50 (Cytochrome P450 3A4 [8]): 28 µM
- clearance [16]: 29 mL/min/kg
- clearance [17]: 11 mL/min/kg
- clearance [18]: 48 mL/min/kg
- CL [19]: 1.1%
- CL [12]: 37%
- CL [13]: 19%
- CL [20]: 100%
- Activity (Hepatitis C virus): 1.33 log10IU/ml
- t1/2 [21]: 45 h

SMILES: CNC(=O)c1c(-c2ccc(F)cc2)oc2cc(-n3nccc3-c3ccc(B(O)O)c(F)c3)c(C3CC3)cc12
- clearance [1]: 5.4 mL/min/kg
- Vd [2]: 1.3 L/kg
- half-life [3]: 3.4 h
- AUC [4]: 10000 ng·h/mL
- bioavailability [5]: 64%
- IC50 (Cytochrome P450 2C9): 1.5 µM
- IC50 (Cytochrome P450 2C19): 23 µM
- IC50 (Cytochrome P450 3A4 [6]): 2 µM
- IC50 (Cytochrome P450 3A4 [7]): > 33 µM
- IC50 (Cytochrome P450 3A4 [8]): > 33 µM

SMILES: CNC(=O)c1c(-c2ccc(F)cc2)oc2cc(-n3ncnc3-c3ccc(B(O)O)c(F)c3)c(C3CC3)cc12
- clearance [1]: 4.5 mL/min/kg
- Vd [2]: 0.9 L/kg
- half-life [3]: 2.6 h
- AUC [4]: 7600 ng·h/mL
- bioavailability [5]: 40%
- IC50 (Cytochrome P450 2C9): 2.7 µM
- IC50 (Cytochrome P450 2C19): 1.2 µM
- IC50 (Cytochrome P450 3A4 [6]): 8.9 µM
- IC50 (Cytochrome P450 3A4 [7]): > 33 µM
- IC50 (Cytochrome P450 3A4 [8]): > 33 µM

SMILES: CNC(=O)c1c(-c2ccc(F)cc2)oc2cc(N(C3CCc4c(B(O)O)cccc43)S(C)(=O)=O)c(C3CC3)cc12 (stereo not given)
- clearance [1]: 69 mL/min/kg
- Vd [2]: 3.5 L/kg
- half-life [3]: 1.1 h
- AUC [4]: 40 ng·h/mL
- bioavailability [5]: 4%
- half-life at 0.5 µM [22]: 0.75 h
- t1/2 ([15]; 0.5 µM): < 0.25 h

SMILES: CNC(=O)c1c(-c2ccc(F)cc2)oc2cc(N(Cc3ccc(B(O)O)cc3C(F)(F)F)S(C)(=O)=O)c(C3CC3)cc12
- clearance [1]: 3.5 mL/min/kg

SMILES: CNC(=O)c1c(-c2ccc(F)cc2)oc2cc(N(c3ccc(B(O)O)c(Cl)c3)S(C)(=O)=O)c(C3CC3)cc12
- clearance [1]: 5.1 mL/min/kg
- Vd [2]: 1.1 L/kg
- half-life [3]: 3.7 h
- AUC [4]: 4800 ng·h/mL
- bioavailability [5]: 27%
- IC50 (Cytochrome P450 2C9): 2.6 µM
- IC50 (Cytochrome P450 2C19): 7.4 µM
- IC50 (Cytochrome P450 3A4 [6]): 4.2 µM
- IC50 (Cytochrome P450 3A4 [7]): > 33 µM
- IC50 (Cytochrome P450 3A4 [8]): 8.1 µM
- IC50 [9]: 1.6 µM
